Measured values published in ChEMBL document CHEMBL1133105, “Antimalarial, antitrypanosomal, and antileishmanial activities and cytotoxicity of bis(9-amino-6-chloro-2-methoxyacridines): influence of the linker” (J Med Chem, 2000).

Columns and labels:
Trypanosoma cruzi [1] = test: Percentage of activity against Trypanosoma cruzi at 12.5 uM; Toxic upon mouse primary peritoneal macrophages; assay type: functional, organism-based
Outline: (§1)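 Mouse peritoneal macrophages, 30 000/well, infected after 24 h with about 100 000 T. cruzi trypomastigotes per well plus 2-fold drug dilutions (12.5–1.56 µM). Incubated 4 days at 37 °C, 5% CO2. Methanol-fixed, Giemsa-stained and scored microscopically as % reduction of total parasite load (free trypomastigotes plus intracellular amastigotes) versus untreated controls.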

Trypanosoma brucei [2] = test: Percentage of activity against Trypanosoma brucei at 3.13 uM; assay type: functional
Outline: (§2)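 Bloodstream-form T. brucei in HMI-9 medium, 10 000 parasites/well, exposed to 12.5, 6.25, 3.13 and 1.56 µM drug for 4 days. Read-out is % inhibition of parasite multiplication. Macrophage toxicity judged on mouse primary peritoneal macrophages.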

Trypanosoma brucei [3] = test: Percentage of activity against Trypanosoma brucei at 6.25 uM; assay type: functional; outline: as §2
Trypanosoma cruzi [4] = test: In Vitro evaluation for the percentage of activity towards Trypanosoma cruzi at 6.25 uM Concentration; Toxic upon mouse primary peritoneal macrophages; assay type: functional, organism-based; outline: as §1
Trypanosoma brucei [5] = test: Percentage of activity against Trypanosoma brucei at 1.56 uM; assay type: functional; outline: as §2
Plasmodium falciparum [6] = test: Parasite growth inhibition against Plasmodium falciparum K1; assay type: functional, organism-based
Outline: (§3)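 Asynchronous cultures of each strain on human erythrocytes (0.5% parasitemia, 1% final hematocrit) were exposed to serially diluted drug for 24 h at 37 °C. Then 0.5 µCi [3H]hypoxanthine per well was added for 24 h. Incorporation was compared with a drug-free control on the same plate. IC50 was taken from the concentration-response curve as the mean of several independent experiments. DMSO was at most 0.1%.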

Leishmania infantum [7] = test: Percentage of activity against Leishmania infantum at 1.56 uM; assay type: functional
Outline: (§4)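 Starch-stimulated mouse peritoneal macrophages, 30 000/well, infected after 24 h with spleen-derived L. infantum amastigotes (10:1) together with 2-fold drug dilutions (12.5–1.56 µM). Incubated 7 days at 37 °C, 5% CO2. Wright-stained slides scored microscopically as % reduction of total parasite load or of infected macrophages. Uninfected treated cultures judged microscopically for macrophage toxicity.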

Leishmania infantum [8] = test: Percentage of activity against Leishmania infantum at 3.13 uM; assay type: functional; outline: as §4
MRC5 [9] = test: Cytotoxicity on MRC-5 cells at 12.5 uM; assay type: functional; settings: Homo sapiens
Outline: (§5)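 MRC-5 human diploid embryonic lung cells seeded at 5 000/well, washed after 24 h, then given 2-fold drug dilutions (25, 12.5, 6.25, 3.13 µM) in RPMI + 5% FCS, final DMSO below 0.5%. Incubated 7 days at 37 °C, 5% CO2. MTT colorimetric read-out, scored as % reduction of absorbance at 540 nm versus untreated controls.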

Plasmodium falciparum [10] = test: Parasite growth inhibition against Plasmodium falciparum FCM29; assay type: functional, organism-based; outline: as §3
Trypanosoma cruzi [11] = test: Percentage of activity against Trypanosoma cruzi at 1.56 uM; assay type: functional; outline: as §1
Plasmodium falciparum [12] = test: Parasite growth inhibition against Plasmodium falciparum F32A; assay type: functional, organism-based; outline: as §3
Plasmodium falciparum [13] = test: Growth inhibition of chloroquine-sensitive Plasmodium falciparum 3D7
Plasmodium falciparum [14] = test: Parasite growth inhibition against Plasmodium falciparum W2; assay type: functional, organism-based; outline: as §3
MRC5 [15] = test: Cytotoxicity on MRC-5 cells at 6.25 uM; assay type: functional; settings: Homo sapiens; outline: as §5
Plasmodium falciparum [16] = test: Parasite growth inhibition against Plasmodium falciparum GP1; assay type: functional, organism-based; outline: as §3
MRC5 [17] = test: Cytotoxicity on MRC-5 cells at 25 uM; assay type: functional; settings: Homo sapiens; outline: as §5
Plasmodium falciparum [18] = test: Parasite growth inhibition against Plasmodium falciparum FCR3; assay type: functional, organism-based; outline: as §3
Leishmania infantum [19] = test: Percentage of activity against Leishmania infantum at 6.25 uM; Toxic upon mouse primary peritoneal macrophages; assay type: functional, organism-based; outline: as §4
Plasmodium falciparum [20] = test: In vitro sensitivity for Plasmodium falciparum FcB1R; assay type: functional, organism-based
Outline: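 Asynchronous P. falciparum cultures in human erythrocytes (0.5% parasitemia, 1% haematocrit) exposed to serially diluted drug for 24 h at 37 °C. [3H]hypoxanthine (0.5 µCi/well) then added for a further 24 h. Uptake compared with drug-free controls on the same plate. IC50 taken from the concentration–response curve, averaged over independent experiments. DMSO ≤0.1%.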

Trypanosoma cruzi [21] = test: Percentage of activity against Trypanosoma cruzi at 3.13 uM; assay type: functional; outline: as §1
MRC5 [22] = test: Cytotoxicity on MRC-5 cells at 3.13 uM; assay type: functional; settings: Homo sapiens; outline: as §5
Leishmania infantum [23] = test: Percentage of activity against Leishmania infantum at 12.5 uM Concentration; Toxic upon mouse primary peritoneal macrophages; assay type: functional, organism-based; outline: as §4
Leishmania infantum [24] = test: In Vitro evaluation for the percentage of activity towards Leishmania infantum at 1.56 uM Concentration; Toxic upon mouse primary peritoneal macrophages; assay type: functional, organism-based; outline: as §4
Leishmania infantum [25] = test: In Vitro evaluation for the percentage of activity towards Leishmania infantum at 3.13 uM Concentration; Toxic upon mouse primary peritoneal macrophages; assay type: functional, organism-based; outline: as §4
Trypanosoma cruzi [26] = test: In Vitro evaluation for the percentage of activity towards Trypanosoma cruzi at 3.13 uM Concentration; Toxic upon mouse primary peritoneal macrophages; assay type: functional, organism-based; outline: as §1
Trypanosoma brucei [27] = test: In Vitro evaluation for the percentage of activity towards Trypanosoma brucei at 12.5 uM Concentration; Toxic upon mouse primary peritoneal macrophages; assay type: functional, organism-based; outline: as §2
Trypanosoma brucei [28] = test: Percentage of activity against Trypanosoma brucei at 12.5 uM; assay type: functional; outline: as §2
Trypanosoma cruzi [29] = test: In Vitro evaluation for the percentage of activity towards Trypanosoma cruzi at 1.56 uM Concentration; Toxic upon mouse primary peritoneal macrophages; assay type: functional; outline: as §1

| SMILES | Cytotoxicity (Trypanosoma cruzi [1]) | Parasite growth inhibition (Trypanosoma brucei [2]) [%] | Inhibition of parasite multiplication (Trypanosoma brucei [3]) [%] | Cytotoxicity (Trypanosoma cruzi [4]) | Percent inhibition of parasite multiplication (Trypanosoma brucei [5]) [%] | IC50 (Plasmodium falciparum [6]) [nM] | Antileishmanial activity (% reduction of parasite load) (Leishmania infantum [7]) [%] | Percent antileishmanial activity (reduction of parasite load) (Leishmania infantum [8]) [%] | cytotoxicity at 12.5 µM (MRC5 [9]) [%] | IC50 (Plasmodium falciparum [10]) [nM] | Parasite load reduction (Trypanosoma cruzi [11]) [%] | cytotoxicity at 6.25 µM (MRC5 [15]) [%] | cytotoxicity at 25 µM (MRC5 [17]) [%] | Cytotoxicity (Leishmania infantum [19]) | IC50 (Plasmodium falciparum [20]) [nM] | cytotoxicity at 3.13 µM (MRC5 [22]) [%] | Cytotoxicity (Leishmania infantum [23]) | Cytotoxicity (Leishmania infantum [24]) | Cytotoxicity (Leishmania infantum [25]) | Cytotoxicity (Trypanosoma cruzi [26]) | also measured |
| --- | --- | --- | --- | --- | --- | --- | --- | --- | --- | --- | --- | --- | --- | --- | --- | --- | --- | --- | --- | --- | --- |
| COc1ccc2nc3cc(Cl)ccc3c(NCCCN(CCCNc3c4ccc(Cl)cc4nc4ccc(OC)cc34)C(=O)C(NC(=O)OC(C)(C)C)C(C)C)c2c1 (configuration not stated) | Toxic | 100 | 100 | Toxic | 100 | 36 | 95 | 99 | 59 | 16 | 70 | 54 | 60 | Toxic | 25 | 43 | Toxic |  |  |  | IC50 (Plasmodium falciparum [12]): 57 nM; IC50 (Plasmodium falciparum [13]): 49 nM; IC50 (Plasmodium falciparum [14]): 40 nM; IC50 (Plasmodium falciparum [16]): 83 nM; IC50 (Plasmodium falciparum [18]): 22 nM; Reduction of T. cruzi parasite load (Trypanosoma cruzi [21]): 90% |
| COc1ccc2nc3cc(Cl)ccc3c(NCCCN(CCCNc3c4ccc(Cl)cc4nc4ccc(OC)cc34)C(=O)[C@@H](C)NC(=O)OC(C)(C)C)c2c1 | Toxic | 100 | 100 | Toxic | 100 | 23 | 95 | 99 | 84 | 11 | 60 | 84 | 100 | Toxic | 33 | 81 | Toxic |  |  |  | IC50 (Plasmodium falciparum [12]): 89 nM; IC50 (Plasmodium falciparum [13]): 57 nM; IC50 (Plasmodium falciparum [14]): 18 nM; IC50 (Plasmodium falciparum [16]): 66 nM; IC50 (Plasmodium falciparum [18]): 32 nM; Reduction of T. cruzi parasite load (Trypanosoma cruzi [21]): 95% |
| COc1ccc2nc3cc(Cl)ccc3c(NCCCN(CCCNc3c4ccc(Cl)cc4nc4ccc(OC)cc34)C(=O)CCN3CCCC3)c2c1 | Toxic | 100 | 100 | Toxic | 100 |  |  |  | 65 |  | 0 | 39 | 76 | Toxic | 91 | 37 | Toxic | Toxic | Toxic | Toxic | Cytotoxicity (Trypanosoma brucei [27]): Toxic |
| COc1ccc2nc3cc(Cl)ccc3c(NCCCCNc3c4ccc(Cl)cc4nc4ccc(OC)cc34)c2c1 | Toxic | 100 | 100 | Toxic | 100 |  |  |  | 100 |  | 90 | 100 | 100 | Toxic | 18 | 100 | Toxic | Toxic | Toxic | Toxic | Inhibition of parasite multiplication (Trypanosoma brucei [28]): 100% |
| COc1ccc2nc3cc(Cl)ccc3c(NCCCCNCCCNc3c4ccc(Cl)cc4nc4ccc(OC)cc34)c2c1 | Toxic | 100 | 100 | Toxic | 100 |  |  |  | 100 |  |  | 100 | 100 | Toxic | 61 | 100 | Toxic | Toxic | Toxic | Toxic | Inhibition of parasite multiplication (Trypanosoma brucei [28]): 100%; Cytotoxicity (Trypanosoma cruzi [29]): Toxic |
